Test results from publication PMC8892239 (EFSA Journal, 2022).

Assays:
bone marrow = experiment: In vivo micronucleus assay; design: species or system rat; conditions: 20 mg/kg bw once by oral gavage
Outline: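 Female rats were dosed twice by oral gavage, 24 h apart, with vehicle or 87.5, 175 or 350 mg/kg bw. Cyclophosphamide 20 mg/kg bw was given once by gavage as positive control. Five groups of five animals. Micronuclei and the PCE/NCE ratio were scored.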

[1] = Residues of EQ and metabolites/TPs in piglet tissues; assay type: in vivo; conditions: piglets
[2] = Residues of EQ and metabolites/TPs in cattle tissues; assay type: in vivo
[3] = ref Regulation (EC) No 1272/2008; cited from earlier work

With `O=P1(N(CCCl)CCCl)NCCCO1` (stereo not drawn) [Cyclophosphamide, cyclophosphamide] the “number of micronuclei (positive control)” value (bone marrow) was “statistically significant increase”.
With `CCOC1=CC(=O)C2=NC(C)(C)C=C(C)C2=C1` [Metabolite A, 6‐ethoxy‐2,2,4‐trimethyl‐quinolin‐8‐one] the residue in muscle ([1]; control feed (0 mg EQ/kg), 42 days, mean ± SD, LOQs as above) was “˂ LOQ”, the residue in muscle ([1]; feed with 50 mg EQ/kg for 42 days, LOQs 1.5 to 2 µg EQ, EQDM, metabolite A/kg, 0.5 µg EQI/kg) was “˂ LOQ” and the concentration at 42 days ([2]; Holstein, bovine, liver, oral, 50 mg EQ/kg complete feed) was 121 ng/g. The “residue in muscle, highest value” ([2]; cattle, control (0 mg EQ/kg feed), 42 days, LOQs as above) was “˂ LOQ”.
In the case of `CCOc1ccc(N)cc1` [p‐phenetidine], the “germ cell mutagenicity classification” value [3] is given as “Muta. 2”.
